PostGolgi yeast – phenotypic screen on post-Golgi transport, primary screen | 0.9% of 98,000 active | post-Golgi transport phenotypic cell assay | inhibition, % at 10 µM;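 note: yeast cells grown in 1536-well plates; yeast grown about 18 h at 30C before absorbance read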
tolC growth inh – growth inhibitors of E. coli tolC mutant, primary screen, strain BW25113 ΔtolC::kan, 384-well; OD615; growth inhibition, % at 10 µM (by protocol); 2.2% of 65,000 active;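 active = growth inhibition at or above a cutoff equal to the mean over every tested compound plus 3 SD, cut at about 60% in these data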;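 note: growth measured after 20 h incubation at 37 °C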
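Signal: optical density read at 615 nm; Assay system: E. coli ΔtolC::kan strain BW25113; Times: 20 h incubation with compound, 37 °C; Dosing: 10 µM final, single dose.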
Calb biofilm kill – clotrimazole potentiators killing Candida biofilms, primary screen, with clotrimazole, Alamar Blue. C. albicans biofilm + clotrimazole. inhibition, % at 6 µM. 0.14% of 85,000 active. AID 834, 2007;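 active = inhibition above 20%; inactive = inhibition below 20%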;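 note: preformed 24 hr biofilms exposed to compound for 48 hr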
PTK2B oligo ant – antagonists of Pyk2 self-association, primary screen, Q293 cells, FERM NanoBiT luminescence, HTS. z-score (the deposit names both 25 µM and 10 µM). hits give low values. 0.83% of 99,000 active. AID 1347419, 2020;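 active = Z-score of -3 or lower, scaled per plate to the spread of control and sample wells; inactive = z-score above -3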;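 note: negative z-score means lost luminescence so less FERM oligomerization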
Target sequence (Q14289 whole entry, looked up): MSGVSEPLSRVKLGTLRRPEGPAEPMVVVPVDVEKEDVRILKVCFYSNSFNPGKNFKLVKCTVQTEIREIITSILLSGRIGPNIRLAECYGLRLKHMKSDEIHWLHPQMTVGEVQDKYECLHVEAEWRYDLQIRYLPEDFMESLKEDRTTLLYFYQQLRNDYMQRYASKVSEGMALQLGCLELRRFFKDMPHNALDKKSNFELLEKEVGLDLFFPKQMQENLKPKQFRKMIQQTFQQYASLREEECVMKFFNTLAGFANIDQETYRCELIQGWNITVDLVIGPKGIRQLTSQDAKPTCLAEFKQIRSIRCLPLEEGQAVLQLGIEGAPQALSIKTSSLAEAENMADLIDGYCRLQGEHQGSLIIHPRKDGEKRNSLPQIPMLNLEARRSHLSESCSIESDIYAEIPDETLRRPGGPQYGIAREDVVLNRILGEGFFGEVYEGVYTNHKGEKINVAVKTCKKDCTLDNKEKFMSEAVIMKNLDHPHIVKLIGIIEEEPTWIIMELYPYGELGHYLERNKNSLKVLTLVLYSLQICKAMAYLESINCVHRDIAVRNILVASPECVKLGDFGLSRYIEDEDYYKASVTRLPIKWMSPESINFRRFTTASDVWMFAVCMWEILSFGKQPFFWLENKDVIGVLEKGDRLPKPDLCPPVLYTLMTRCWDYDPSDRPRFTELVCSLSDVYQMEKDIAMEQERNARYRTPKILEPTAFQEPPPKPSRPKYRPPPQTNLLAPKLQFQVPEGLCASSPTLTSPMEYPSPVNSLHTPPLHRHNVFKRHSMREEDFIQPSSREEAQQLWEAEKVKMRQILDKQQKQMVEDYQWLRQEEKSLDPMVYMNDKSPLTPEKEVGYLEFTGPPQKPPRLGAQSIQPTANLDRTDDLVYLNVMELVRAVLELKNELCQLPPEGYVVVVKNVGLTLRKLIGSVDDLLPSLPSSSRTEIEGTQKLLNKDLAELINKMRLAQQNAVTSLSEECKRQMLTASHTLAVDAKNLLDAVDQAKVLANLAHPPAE
PostGolgi ctrl – growth inhibition of yeast control strain, primary screen, counter-screen for post-Golgi transport modulator project. 5% of 98,000 active. efflux-deficient yeast background strain, growth absorbance A615, 16 h. inhibition, % at 10 µM
Ecoli WT expand – growth inhibitors of wild-type E. coli, primary screen, strain BW25113, expanded library, OD600; 0.15% of 98,000 active; OD600 absorbance; growth inhibition, % at 100 µM;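 active = growth inhibition above about 50% at one test dose, limit read from the data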;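 note: growth measured after 20 h incubation at 37 °C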
Numbers stand for hits; i = inactive; nt = no result given. Shown are actives, neighbours in structure and some others; about 6.5% of the full set was active somewhere. Cut-off read from the data, not from the text of the source, unless noted: active = inhibition above about 30%; inactive = the rest.

SMILES	PostGolgi yeast	tolC growth inh	Calb biofilm kill	PTK2B oligo ant	PostGolgi ctrl	Ecoli WT expand
Cc1cc(C)nc(N2CCCC(C(=O)Nc3nc4ccc(S(C)(=O)=O)cc4s3)C2)n1 (stereo not drawn)	i	i	i	i	34	i
O=C(NCCCN1CCCCC1)C1(S(=O)(=O)c2ccc(Cl)cc2)CC1	i	i	nt	nt	i	i
Nc1ccc(C(=O)OCc2nc3c(ccc4ccccc43)[nH]2)cc1	nt	nt	i	i	nt	nt
CCCC(CCC)C(=O)Nc1c[nH]c(=O)[nH]c1=O	i	nt	i	i	i	i
COc1ccc(-c2cc(-c3ccc(OC)cc3)c(C#N)c(SC)n2)cc1	nt	nt	i	i	nt	nt
C1CNCCOCCNCCN1	i	nt	i	i	i	i
CCOC(=O)C1=C(CNCc2ccccc2Cl)NC(=O)NC1c1ccc2c(c1)OCO2 (stereo not drawn)	i	i	i	i	39	i
COc1ccc(CN(C(=O)CSc2nnc(-c3ccc(F)cc3)o2)c2ccc(F)cc2)cc1	i	i	i	i	38	i
CSCSC1=C(C#N)C(c2ccccc2Cl)C(C(C)=O)=C(C)N1 (stereo not drawn)	i	63	i	i	i	i
COC(=O)CCSCC(=O)Nc1nnc(C)s1	i	i	i	nt	i	i
Cc1ccc(S(=O)(=O)N2CCOCC2)cc1NC(=O)COC(=O)CCC(=O)c1cccs1	i	nt	i	i	i	i
OC(COc1ccc2cc(Br)ccc2c1)CN1CCN(c2ccccn2)CC1 (stereo not drawn)	i	i	i	i	37	i
CS(=O)(=O)N1CCC(C(=O)Nc2cc(C(F)(F)F)ccc2Cl)CC1	i	i	i	i	i	i
CC(=O)Nc1cccc(C(=O)OCc2ccc(C(=O)Oc3ccc(Cl)cc3)cc2)c1	i	nt	nt	i	i	i
O=C(Nc1nc2c(ccc3ccccc32)s1)c1ccco1	i	i	nt	-3.32	i	i
CCCOc1ccc2c3c(c(=O)oc2c1OCCC)CCCC3	i	nt	i	i	56	i
Cc1ccc(S(=O)(=O)/N=C(\c2ccc(Cl)cc2)N2CCOCC2)cc1	i	nt	nt	i	i	i
N=c1c2c(-c3ccccc3)c(-c3ccccc3)n(Cc3ccco3)c2ncn1Cc1ccccc1	75.3	nt	42.6	i	33.7	i
COc1ccc(Nc2nc(N)nc(COc3ccc(OC)cc3)n2)cc1	i	nt	i	i	i	i
COc1ccc(O)c(-c2cc(-c3cccc(Br)c3)n[nH]2)c1	93	i	i	i	74	i
Cc1ccc(S(=O)(=O)CCSc2cccc(C(=O)Nc3ccccc3C(=O)O)c2)cc1	nt	nt	nt	i	nt	nt
CCc1nc(SCc2nc3ccccc3[nH]2)c2oc3ccccc3c2n1	i	nt	i	i	69.0	i
O=c1c2cn[nH]c2nc(SCc2ccc3c(c2)OCCO3)n1-c1ccccc1	i	i	i	-3.7	i	i
COc1ccc(C2C=C(c3ccc(Br)s3)Nc3ncnn32)cc1OC (stereo not drawn)	i	i	nt	nt	35	i
CCC(C)[C@H](NC(=O)NCc1ccccc1)C(=O)O (stereo partly drawn)	i	i	i	i	45.0	i
SMILES	PostGolgi yeast	tolC growth inh	Calb biofilm kill	PTK2B oligo ant	PostGolgi ctrl	Ecoli WT expand
CCCCN1C(=O)C2ON(c3ccccc3C)C(c3ccco3)C2C1=O (stereo not drawn)	i	61	i	i	i	i
C=CCC(NC(C)c1ccccc1)c1ccco1 (stereo not drawn)	i	nt	i	i	i	i
COc1ccc(-c2nn(-c3ccccc3)cc2/C=N/NC(=O)c2ccc3c(c2)OCO3)cc1	i	nt	nt	nt	i	i
CCCNC(=O)c1cc2c(C(F)(F)F)nn(C)c2s1	i	nt	nt	i	i	i
CCN(CC)CCn1nc(C)nc1-c1ccccc1O	40	i	i	i	i	i
O=C1c2ccccc2C(Nc2ccc3c(c2)OCCO3)N1Cc1ccccc1 (stereo not drawn)	i	i	i	nt	i	i
O=S(=O)(CCN(CCS(=O)(=O)C(F)(F)F)CC1CCCO1)C(F)(F)F (stereo not drawn)	i	i	i	i	i	i
CCc1nc(SCC(=O)N2CCN(c3ccccc3)CC2)c2oc3ccccc3c2n1	i	nt	nt	i	32.7	i
O=c1[nH]c2ccccc2n1CCCSCCCn1c(=O)[nH]c2ccccc21	nt	i	i	i	nt	nt
CCOc1cc2[nH]c(=O)n(CC3CCC(C(=O)NC(C)CC)CC3)c(=O)c2cc1OCC (stereo not drawn)	nt	i	i	nt	nt	nt
Brc1ccc(CSc2nnc(-c3ccccn3)n2Cc2ccco2)cc1	i	98	i	i	33	i
O=C(CSc1nc(-c2ccncc2)nn1CC(=O)N1CCCCC1)NC1CCCC1	i	i	i	i	i	i
CC(/C=C/c1cccs1)=C\C(=O)O	i	nt	i	i	32.1	i
COC(=O)c1c(-c2cccc3ccccc23)csc1NC(=O)Cc1ccc(OC)c(OC)c1	i	nt	nt	i	i	i
COc1ccc(-c2nn(C)c(=O)c3ccccc23)cc1NS(C)(=O)=O	i	i	i	i	i	i
CCOC(=O)c1c(N)sc2c(O)c(Br)ccc12	i	i	i	i	48.6	i
COC(=O)Cn1nc(-c2ccccc2)c2ccccc21	i	i	i	i	31	i
Cc1c(N=Cc2c(O)n(C3CCCCC3)c(=O)[nH]c2=O)c(=O)n(-c2ccccc2)n1C	i	i	i	i	i	i
CCOc1ccc(CCNS(=O)(=O)c2cnc[nH]2)cc1OCC	i	i	i	i	i	i
O=C(NCCC1=CCCCC1)C1COc2ccccc2O1 (stereo not drawn)	i	i	i	i	i	i
Cc1ccc(S(=O)(=O)NCCCOC(=O)Nc2ccncc2)cc1	i	i	i	i	i	i
COc1cccc(NC(=O)Nc2ccc3c(c2)N(C)C(=O)CS3)c1	i	nt	i	-4	i	i
c1ccc2c(-c3nc(-c4ccncc4)no3)cccc2c1	i	i	i	i	i	i
CCOC(=O)C(NC(=O)c1ccc(F)cc1)(Nc1nnc(C)s1)C(F)(F)F (stereo not drawn)	i	i	i	i	30	i
Cc1ccc(S(=O)(=O)Cn2nnnc2C(CC(C)C)N2CCN(c3ccc(F)cc3)CC2)cc1 (stereo not drawn)	i	i	i	i	i	i
SMILES	PostGolgi yeast	tolC growth inh	Calb biofilm kill	PTK2B oligo ant	PostGolgi ctrl	Ecoli WT expand
CC(=O)c1c(C)n([O-])c2cc(C)ccc2[n+]1=O	i	91.5	nt	i	i	i
COC(=O)c1c(NC(=O)c2nn(C)cc2Cl)sc2c1CCCC2	i	i	i	i	33	i
CCN(CC)S(=O)(=O)c1ccc(NC(=O)C(C)N(c2ccccc2)S(C)(=O)=O)cc1 (stereo not drawn)	nt	nt	i	i	nt	nt
Cc1ccc2[nH]c3c(c2c1)CCc1cn[nH]c1-3	i	100	i	i	63	i
O=C(C(c1ccccc1)N1CCOCC1)N1CCOCC1 (stereo not drawn)	i	i	i	i	i	i
CCCC(c1nnnn1C1CCCC1)N1CCN(c2ccccc2F)CC1 (stereo not drawn)	i	i	i	i	67	i
Cc1ccc(C2=[N+]([O-])C(C)(C)CC2)cc1	i	nt	i	i	33	i
CCc1nc(N(CC)CC)c2oc3ccccc3c2n1	i	i	i	i	36.4	i
CN1C(=O)CSc2ccc(NC(=O)Nc3ccccn3)cc21	i	i	i	i	i	i
